Source: PubChem
PREPL inhibitor: human PREPL enzyme inhibition; recombinant PREPL, fluorescence polarization activity-based probe; inhibition, % at 5.96 µM; 0.68% of 320,000 active; AID 2751; in the data active = inhibition above about 43%
Target sequence (Q4J6C6 whole entry, looked up): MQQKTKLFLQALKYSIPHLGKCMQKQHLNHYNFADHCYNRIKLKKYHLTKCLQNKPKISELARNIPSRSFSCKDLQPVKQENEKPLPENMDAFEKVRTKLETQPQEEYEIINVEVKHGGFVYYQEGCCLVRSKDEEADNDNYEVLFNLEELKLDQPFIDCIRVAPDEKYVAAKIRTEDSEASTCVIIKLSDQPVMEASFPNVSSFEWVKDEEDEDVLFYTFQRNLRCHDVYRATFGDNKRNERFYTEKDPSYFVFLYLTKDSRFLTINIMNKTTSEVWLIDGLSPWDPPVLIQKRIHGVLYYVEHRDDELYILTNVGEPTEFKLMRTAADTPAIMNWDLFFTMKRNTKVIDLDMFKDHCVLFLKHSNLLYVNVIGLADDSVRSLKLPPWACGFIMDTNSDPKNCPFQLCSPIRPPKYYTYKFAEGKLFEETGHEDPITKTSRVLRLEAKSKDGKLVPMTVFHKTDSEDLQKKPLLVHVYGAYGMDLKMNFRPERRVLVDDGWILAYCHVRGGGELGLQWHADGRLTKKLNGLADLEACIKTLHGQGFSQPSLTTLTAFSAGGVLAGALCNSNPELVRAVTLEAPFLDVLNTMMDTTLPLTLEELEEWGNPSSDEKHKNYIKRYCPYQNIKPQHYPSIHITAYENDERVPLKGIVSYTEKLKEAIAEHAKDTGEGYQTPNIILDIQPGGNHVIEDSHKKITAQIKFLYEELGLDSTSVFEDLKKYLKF
MEKK3 PB1 HTS: MEKK3-MEK5 PB1 interaction, increase or decrease; bead-based flow cytometry, Alexa488-MEK5 binding to MEKK3; actives lie on both sides; 0 = blocked by unlabeled MEK5, 100 = vehicle; 1.4% of 290,000 active; Q99759; binding response (% of control), % at 10 µM;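 active = binding response more than 3 SD above or below the average of its plate-row segment, actives on both sides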;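 note: Alexa488 bead fluorescence after subtracting the streptavidin-only scavenger bead signal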
Apaf-1 inh: inhibitors of human Apaf-1 apoptosome. O14727. reconstituted apoptosome caspase-3 activity, DEVD-Rh110 fluorescence. inhibition, % at 20 µM. 0.71% of 330,000 active. AID 489030; active = inhibition of at least 40% at 20 µM
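Material: reconstituted apoptosome with Apaf-1, cytochrome c, caspase-9, procaspase-3, dATP; medium: pH 7.5 Hepes buffer with CHAPS, BSA, DTT; also added: cytochrome c and DEVD-Rh110 substrate; timing: 30 min plus 50 min, RT; signal: Rh110 fluorescence intensity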
MEKK2wt PB1 HTS: raises or lowers MEK5 binding to wildtype human MEKK2 PB1 domain | Q9Y2U5 | bead flow cytometry, Alexa488-MEK5 binding to MEKK2 WT; actives lie on both sides | binding response (% of control), % at 10 µM | 1.1% of 290,000 active | AID 1531; in the data active = binding response below about 67% or above about 130%
UBC13 polyUb: inhibitors of human UBC13 polyubiquitin chain formation; 0.47% of 330,000 active; TR-FRET; inhibition, % at 20 µM; in the data active = inhibition above about 45%, passing the limit was not always enough
MEKK2 mut-MEK5: signal of MEK5 binding to mutant human MEKK2 PB1 domain. bead flow cytometry, Alexa488-MEK5 binding to MEKK2 mutant. 0.35% of 290,000 active. percent response, % at 10 µM; in the data active = percent response above about 24%, passing the limit was not always enough
MEKK2wt confirm: raises or lowers MEK5 binding to wildtype human MEKK2, retest | shares compounds with MEKK3 PB1 HTS | bead flow cytometry, Alexa488-MEK5 binding to MEKK2 WT; actives lie on both sides | binding response (% of control), % at 10 µM | 2.4% of 5,900 active; in the data active = binding response below about 16% or above about 210%; inactive = in between
MEKK2mut-MEK5: signal of MEK5 binding to mutant human MEKK2, retest | 2% of 5,900 active | percent response, % at 10 µM | shares compounds with MEKK3 PB1 HTS | AID 1893 | bead flow cytometry, Alexa488-MEK5 binding to MEKK2 mutant; in the data active = percent response mostly above about 71%, no sharp cut-off; inactive = mostly below about 38%;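 note: higher means compound restores mutant binding toward wildtype level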
MEKK3 confirm: MEKK3-MEK5 PB1 inhibition, single concentration confirmation; 1.8% of 5,900 active; binding response (% of control), % at 10 µM; bead flow cytometry, Alexa488-MEK5 binding to MEKK3; hits give low values; shares compounds with MEKK3 PB1 HTS; AID 1894;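 active = binding response below 72% of control, or above a set upper limit, though filed actives all read lower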;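 note: lower values mean stronger disruption of MEK5 binding to MEKK3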
Hits are given with their value; [ ] = another dose, or the depositor's remark. Hits are enriched below; roughly 3.1% of the tested compounds scored in any of these assays.

`CN(C)c1ccnc(Nc2ccccc2)c1C#N` gave PREPL inhibitor inactive, MEKK3 PB1 HTS inactive, Apaf-1 inh inactive, MEKK2wt PB1 HTS inactive, UBC13 polyUb inactive and MEKK2 mut-MEK5 inactive.
For C#CCOCCOCCOCCNc1nc(N2CCN(C(=O)[C@H]([C@@H](C)CC)n3cc(CCCCN)nn3)CC2)nc(N2CCN(C(=O)[C@H](C)n3cc(CCC(=O)O)nn3)CC2)n1 the results were PREPL inhibitor inactive, MEKK3 PB1 HTS inactive, Apaf-1 inh inactive, MEKK2wt PB1 HTS inactive, UBC13 polyUb inactive and MEKK2 mut-MEK5 inactive.
Screening COc1cccc(C2CC(c3cccc(OC)c3)n3nc(N)nc3N2)c1 (centres undefined) returned PREPL inhibitor inactive, MEKK3 PB1 HTS inactive, Apaf-1 inh inactive, MEKK2wt PB1 HTS inactive, UBC13 polyUb inactive and MEKK2 mut-MEK5 inactive.
Screening CCCn1c(SCC(=O)N2c3ccccc3Sc3ccccc32)nc2ccccc21 returned PREPL inhibitor inactive, MEKK3 PB1 HTS 150, Apaf-1 inh inactive, MEKK2wt PB1 HTS inactive, UBC13 polyUb inactive, MEKK2 mut-MEK5 inactive, MEKK2wt confirm inactive, MEKK2mut-MEK5 inactive and MEKK3 confirm inactive.
For Cc1ccc(N=C(NO)c2nonc2N)c(C)c1 the results were PREPL inhibitor inactive, MEKK3 PB1 HTS inactive, Apaf-1 inh inactive, MEKK2wt PB1 HTS inactive, UBC13 polyUb inactive and MEKK2 mut-MEK5 inactive.
`Cc1ccccc1S(=O)(=O)c1cc(C#N)c(=O)[nH]c1N` gave PREPL inhibitor inactive, MEKK3 PB1 HTS 69.0[inhibitor], Apaf-1 inh inactive, MEKK2wt PB1 HTS inactive, UBC13 polyUb inactive, MEKK2 mut-MEK5 inactive, MEKK2wt confirm inactive, MEKK2mut-MEK5 inactive and MEKK3 confirm inactive.
O=C(NCCc1ccccc1)c1nccc2ccccc12 was read as PREPL inhibitor inactive, Apaf-1 inh inactive and UBC13 polyUb inactive.
For COc1cc(CN(C)CC2CCCN(CCc3cccc(C(F)(F)F)c3)C2)ccc1O (centres undefined) the results were PREPL inhibitor inactive, MEKK3 PB1 HTS inactive, Apaf-1 inh inactive, MEKK2wt PB1 HTS 156, UBC13 polyUb inactive, MEKK2 mut-MEK5 28, MEKK2wt confirm inactive, MEKK2mut-MEK5 inactive and MEKK3 confirm inactive.
`CCOC(=O)N1CCN(CC(O)COC(CC)c2ccccc2)CC1` (centres undefined) gave PREPL inhibitor inactive, MEKK3 PB1 HTS inactive, Apaf-1 inh inactive, MEKK2wt PB1 HTS inactive, UBC13 polyUb inactive and MEKK2 mut-MEK5 inactive.
`C#CCOCCOCCOCCNc1nc(N2CCN(C(=O)[C@H]([C@@H](C)CC)n3cc([C@@H](N)CC(C)C)nn3)CC2)nc(N2CCN(C(=O)[C@H](CCCCN)n3cc([C@@H](N)C(C)CC)nn3)CC2)n1` (some centres undefined) gave PREPL inhibitor inactive, MEKK3 PB1 HTS inactive, Apaf-1 inh inactive, MEKK2wt PB1 HTS 146, UBC13 polyUb inactive, MEKK2 mut-MEK5 inactive, MEKK2wt confirm inactive, MEKK2mut-MEK5 inactive and MEKK3 confirm inactive.
O=C(CCCc1nc(-c2ccccc2Cl)no1)NCc1cccnc1 was read as PREPL inhibitor inactive, MEKK3 PB1 HTS 123, Apaf-1 inh inactive, MEKK2wt PB1 HTS inactive, UBC13 polyUb inactive, MEKK2 mut-MEK5 inactive, MEKK2wt confirm inactive, MEKK2mut-MEK5 inactive and MEKK3 confirm inactive.
`COc1ccc2c(/C=C/c3cc[n+](C)cc3)c[nH]c2c1` gave PREPL inhibitor inactive, MEKK3 PB1 HTS inactive, Apaf-1 inh inactive, MEKK2wt PB1 HTS 168.0, UBC13 polyUb inactive, MEKK2 mut-MEK5 48.0, MEKK2wt confirm inactive, MEKK2mut-MEK5 inactive and MEKK3 confirm inactive.
For CCn1cc(CNCc2cn(-c3ccccc3C)nc2-c2ccc(OC)c(F)c2)cn1 the results were PREPL inhibitor inactive, MEKK3 PB1 HTS inactive, Apaf-1 inh inactive, MEKK2wt PB1 HTS inactive, UBC13 polyUb inactive and MEKK2 mut-MEK5 inactive.
For O=C(C[n+]1ccccc1)Nc1c(Cl)cc(Cl)cc1Cl the results were PREPL inhibitor inactive, MEKK3 PB1 HTS inactive, Apaf-1 inh inactive, MEKK2wt PB1 HTS inactive, UBC13 polyUb inactive and MEKK2 mut-MEK5 inactive.
